The values that follow come from ChEMBL document CHEMBL4393725, “Design and synthesis of novel xanthone-triazole derivatives as potential antidiabetic agents: α-Glucosidase inhibition and glucose uptake promotion” (Eur J Med Chem, 2019).

One data set deals with L02. Put plainly: Cytotoxicity against human LO2 cells assessed as reduction in cell viability incubated for 44 hrs by MTT assay. Type of data set: cell-based. Particulars: L02, 44 h. A digest of the protocol:
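LO2 human hepatocytes in DMEM with 10% FBS, penicillin and streptomycin at 37 °C, 5% CO2. Plated at 5000 cells/well for 24 h, then exposed to a range of concentrations for 44 h. MTT was added for 4 h, formazan dissolved in DMSO, and A490 read. Viability = A treated/A control × 100%. IC50 is the concentration giving 50% viability loss, as mean ± SD.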
(In general: Tetrazolium assays rely on reduction of a dye to a coloured formazan, in cell work by metabolically active cells.)

The subject of a further data set is HepG2 (Homo sapiens). The data set can be described thus: Cytotoxicity against human HepG2 cells assessed as effect on cell survival at 0.625 to 2.5 uM incubated for 44 hrs by MTT assay. To be noted: HepG2, 44 h.
For a further data set, the target named is Alpha glucosidase (Homo sapiens, UniProt O43451+P10253+P14410+Q2M2H8). Put plainly: Inhibition of alpha-glucosidase (unknown origin) using PNP glucoside as substrate preincubated for 30 mins followed by substrate addition further incubated for 1 min by spectrophotometry. Type of data set: protein assay. A digest of the protocol:
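Yeast α-glucosidase with p-nitrophenyl-α-D-glucopyranoside substrate in 50 mM phosphate buffer, pH 6.8, with 5% v/v DMSO. Inhibitor and enzyme were preincubated for 30 min at 37 °C, then the reaction ran for 1 min at 37 °C, read at 400 nm. IC50 came from five concentrations bracketing a preliminary estimate, each measured three times in parallel; mean ± SD.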

Data set [1] relates to Alpha-glucosidase (Saccharomyces cerevisiae). Put plainly: Noncompetitive inhibition of alpha-glucosidase (Saccharomyces cerevisiae) at 0 to 6 uM using PNP glycoside as substrate preincubated for 30 mins followed by substrate addition further incubated for 1 min by Lineweaver-Burk plot analysis.
For data set [2], the system named is HepG2. Put plainly: Induction of glucose uptake in human HepG2 cells at 0.625 to 2.5 uM incubated for 24 hrs in low glucose medium. It counts as functional, cell-based. A digest of the protocol:
(§1)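 HepG2 cells in high-glucose DMEM with 10% FBS and antibiotics, seeded at 5000 cells/well for 24 h. They were washed with low-glucose DMEM and PBS, then treated for 24 h in low-glucose DMEM with 2% FBS at 0.625, 1.25 or 2.5 μM. Glucose left in the medium was measured with a glucose kit. Rosiglitazone was the positive control.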

The test system of data set [3] is HepG2. The data set can be described thus: Induction of glucose uptake in human HepG2 cells at 0.625 to 2.5 uM incubated for 24 hrs in low glucose medium relative to control. It counts as functional. A digest of the protocol: as §1
Data set [4] relates to HepG2. The data set can be described thus: Induction of glucose uptake in human HepG2 cells at 0.625 uM incubated for 24 hrs in low glucose medium relative to control. Type of data set: functional. A digest of the protocol: as §1
Data set [5] relates to HepG2. Put plainly: Induction of glucose uptake in human HepG2 cells incubated for 24 hrs in low glucose medium. It counts as functional, cell-based. A digest of the protocol:
as §1

The subject of data set [6] is HepG2. Put plainly: Induction of glucose uptake in human HepG2 cells at 2.5 uM incubated for 24 hrs in low glucose medium relative to control. Type of data set: functional. A digest of the protocol: as §1
Data set [7] relates to HepG2. Put plainly: Induction of glucose uptake in human HepG2 cells at 1.25 uM incubated for 24 hrs in low glucose medium relative to control. It counts as functional. The essentials:
as §1

For data set [8], the system named is Alpha-glucosidase (Saccharomyces cerevisiae). The data set can be described thus: Noncompetitive inhibition of alpha-glucosidase (Saccharomyces cerevisiae) at 0 to 10 uM using PNP glycoside as substrate preincubated for 30 mins followed by substrate addition further incubated for 1 min by Lineweaver-Burk plot analysis.
Data set [9] shares this test system. Put plainly: Noncompetitive inhibition of alpha-glucosidase (Saccharomyces cerevisiae) at 0 to 3.5 uM using PNP glycoside as substrate preincubated for 30 mins followed by substrate addition further incubated for 1 min by Lineweaver-Burk plot analysis.
The test system is the same in data set [10]. The data set can be described thus: Noncompetitive inhibition of alpha-glucosidase (Saccharomyces cerevisiae) at 0 to 4 uM using PNP glycoside as substrate preincubated for 30 mins followed by substrate addition further incubated for 1 min by Lineweaver-Burk plot analysis.
The test system is the same in data set [11]. The data set can be described thus: Noncompetitive inhibition of alpha-glucosidase (Saccharomyces cerevisiae) at 0 to 9 uM using PNP glycoside as substrate preincubated for 30 mins followed by substrate addition further incubated for 1 min by Lineweaver-Burk plot analysis.

Usually IC50 stands for the concentration needed to halve the response being measured.

Calls of active or inactive are those of the source. No cut-off for these calls is given here.

Turning to `O=C(Cn1cc(COc2cc(O)c3c(=O)c4cc(Br)ccc4oc3c2)nn1)Nc1ccc(O)c(O)c1`, the half-inhibitory concentration (IC50) with L02 is over 100 µM; against Alpha glucosidase, 3.17 µM. Besides, the Activity result in the data set on HepG2 (Homo sapiens) is reported as “Non-Toxic”. Besides, the inhibition result in [1] is “Active”. Further, in the data set on HepG2 [2], the outcome was Active.

`CN(CCOc1ccc(CC2SC(=O)NC2=O)cc1)c1ccccn1` (stereo unspecified) [ROSIGLITAZONE] showed an Activity with HepG2 [3] of 50%.

Consider `COc1ccc(NC(=O)Cn2cc(COc3cc(OC(C)=O)c4c(=O)c5ccc(Br)cc5oc4c3)nn2)c(OC)c1`, for which the Activity in the data set on HepG2 [4] is 61%; with HepG2 (Homo sapiens), “Non-Toxic”; in the data set with HepG2 [5], “Dose-dependent effect”; in the data set with HepG2 [6] it was 163%; with HepG2 [7] it was 90%. Also, the results for the 50% inhibitory concentration (IC50) with L02 and against Alpha glucosidase were over 100 µM and 12.78 µM, respectively.

In the case of `COc1ccc(NC(=O)Cn2cc(COc3cc(OC(C)=O)c4c(=O)c5ccc(OC)cc5oc4c3)nn2)c(OC)c1`, the half-maximal inhibitory concentration (IC50) is over 100 µM with L02 and 33.16 µM on Alpha glucosidase.

Take `O=C(Cn1cc(COc2cc(O)c3c(=O)c4ccc(Br)cc4oc3c2)nn1)Nc1ccc(O)cc1O`: the inhibition entry in [8] is “Active”. The half-inhibitory concentration (IC50) amounted to 74 µM in the data set on L02 and 5.87 µM at Alpha glucosidase. Also, in the data set with HepG2 (Homo sapiens), the Activity result was “Non-Toxic”. Moreover, the result in the data set with HepG2 [2] was inactive.

On to `COc1ccc(NC(=O)Cn2cc(COc3cc(OC(C)=O)c4c(=O)c5ccc(Br)cc5oc4c3)nn2)cc1OC`, for which the values for the half-maximal inhibitory concentration (IC50) in the data set with L02 and on Alpha glucosidase were 25.9 µM and 26.11 µM, respectively.

With `COc1ccc(NC(=O)Cn2cc(COc3cc(OC(C)=O)c4c(=O)c5cc(Br)ccc5oc4c3)nn2)cc1OC`, the IC50 is over 100 µM in the data set with L02 and 32.33 µM against Alpha glucosidase.

With `COc1ccc(NC(=O)Cn2cc(COc3cc(OC(C)=O)c4c(=O)c5cc(OC)ccc5oc4c3)nn2)c(OC)c1`, the figures for the IC50 in the data set on L02 and on Alpha glucosidase were over 100 µM and 42.6 µM, respectively.

In the case of `COc1ccc(NC(=O)Cn2cc(COc3cc(O)c4c(=O)c5ccc(Br)cc5oc4c3)nn2)c(OC)c1`, the 50% inhibitory concentration (IC50) with L02 is over 100 µM; on Alpha glucosidase, 2.78 µM. Also, the Activity result in the data set with HepG2 (Homo sapiens) is on record as “Non-Toxic”. In the data set on HepG2 [2], the result was Active. Moreover, the inhibition result in data set [9] was “Active”.

As to `O=C(Cn1cc(COc2cc(O)c3c(=O)c4cc(O)ccc4oc3c2)nn1)Nc1ccc(O)cc1O`, the IC50 was over 100 µM in the data set on L02 and 15.62 µM on Alpha glucosidase.

Turning to `COc1ccc2oc3cc(OCc4cn(CC(=O)Nc5ccc(OC)c(OC)c5)nn4)cc(OC(C)=O)c3c(=O)c2c1`, the IC50 with L02 was 24.9 µM; at Alpha glucosidase it was over 100 µM.

In the case of `COc1ccc2c(=O)c3c(OC(C)=O)cc(OCc4cn(CC(=O)Nc5ccc(OC)c(OC)c5)nn4)cc3oc2c1`, the figures for the IC50 in the data set with L02 and against Alpha glucosidase were over 100 µM and 98.63 µM, respectively.

Take `COc1ccc(NC(=O)Cn2cc(COc3cc(O)c4c(=O)c5ccc(OC)cc5oc4c3)nn2)c(OC)c1`: the inhibition result in [10] is “Active”. Besides, the IC50 was 89.1 µM in the data set with L02 and 2.06 µM against Alpha glucosidase. Also, the Activity entry is “Non-Toxic” with HepG2 (Homo sapiens) and “Dose-dependent effect” in the data set on HepG2 [5].

As for `O=C(Cn1cc(COc2cc(O)c3c(=O)c4cc(O)ccc4oc3c2)nn1)Nc1ccc(O)c(O)c1`, the half-inhibitory concentration (IC50) in the data set on L02 was over 100 µM; against Alpha glucosidase, 7.06 µM. In addition, the Activity entry in the data set with HepG2 (Homo sapiens) is listed as “Non-Toxic”. In addition, the outcome in the data set with HepG2 [2] was inactive.

Consider `COc1ccc(NC(=O)Cn2cc(COc3cc(OC(C)=O)c4c(=O)c5cc(Br)ccc5oc4c3)nn2)c(OC)c1`, for which the IC50 was 80.7 µM in the data set with L02 and 12.13 µM at Alpha glucosidase. In addition, the Activity entry in the data set with HepG2 (Homo sapiens) is recorded as “Non-Toxic”. The outcome in the data set with HepG2 [2] was inactive.

In the case of `COc1ccc(NC(=O)Cn2cc(COc3cc(O)c4c(=O)c5cc(Br)ccc5oc4c3)nn2)c(OC)c1`, the half-maximal inhibitory concentration (IC50) with L02 was over 100 µM; at Alpha glucosidase, 3.07 µM. Further, in the data set on HepG2 (Homo sapiens), the Activity result was “Non-Toxic”. Further, the inhibition entry in data set [1] was “Active”. For the same compound, the outcome in the data set on HepG2 [2] was inactive.

For `O=C(Cn1cc(COc2cc(O)c3c(=O)c4ccc(Br)cc4oc3c2)nn1)Nc1ccc(O)c(O)c1`, the inhibition result in data set [11] was “Active”. The half-inhibitory concentration (IC50) in the data set on L02 is over 100 µM; on Alpha glucosidase, 5.23 µM. Moreover, the Activity entry was “Non-Toxic” in the data set with HepG2 (Homo sapiens) and “Dose-dependent effect” with HepG2 [5].

For `COc1ccc2oc3cc(OCc4cn(CC(=O)Nc5ccc(OC)c(OC)c5)nn4)cc(O)c3c(=O)c2c1`, the 50% inhibitory concentration (IC50) with L02 and at Alpha glucosidase was over 100 µM throughout.

On to `COc1ccc(NC(=O)Cn2cc(COc3cc(O)c4c(=O)c5ccc(Br)cc5oc4c3)nn2)cc1OC`, for which the IC50 was over 100 µM in the data set with L02 and 11.82 µM against Alpha glucosidase.

As to `O=C(Cn1cc(COc2cc(O)c3c(=O)c4ccc(O)cc4oc3c2)nn1)Nc1ccc(O)cc1O`, the IC50 in the data set on L02 is over 100 µM; on Alpha glucosidase, 17.61 µM.

Turning to `COc1ccc(NC(=O)Cn2cc(COc3cc(O)c4c(=O)c5cc(Br)ccc5oc4c3)nn2)cc1OC`, the half-maximal inhibitory concentration (IC50) is over 100 µM in the data set on L02 and 29.84 µM on Alpha glucosidase.

In the case of `COc1ccc2c(=O)c3c(O)cc(OCc4cn(CC(=O)Nc5ccc(OC)c(OC)c5)nn4)cc3oc2c1`, the IC50 in the data set on L02 was over 100 µM; against Alpha glucosidase it was 15.9 µM.

Turning to `COc1ccc(NC(=O)Cn2cc(COc3cc(O)c4c(=O)c5cc(OC)ccc5oc4c3)nn2)c(OC)c1`, the figures for the half-inhibitory concentration (IC50) with L02 and on Alpha glucosidase were 65.4 µM and 8.31 µM, respectively. In the data set with HepG2 (Homo sapiens), the Activity result is on record as “Non-Toxic”. Besides, the result with HepG2 [2] was inactive.

For `O=C(Cn1cc(COc2cc(O)c3c(=O)c4ccc(O)cc4oc3c2)nn1)Nc1ccc(O)c(O)c1`, the half-inhibitory concentration (IC50) is over 100 µM with L02 and 6.13 µM on Alpha glucosidase. Also, the results for the Activity entry in the data set on HepG2 (Homo sapiens) and in the data set with HepG2 [5] were “Non-Toxic” and “Dose-dependent effect”, respectively.

As for `O=c1c2ccccc2oc2cc(O)cc(O)c12`, the Activity result in the data set on HepG2 (Homo sapiens) is “Non-Toxic”. Moreover, the outcome in the data set with HepG2 [2] was inactive.

Consider “2-(4-(((7-bromo-1-hydroxy-9-oxo-9H-xanthen-3-yl)oxy)methyl)-1H-1,2,3-triazol-1-yl)-N-(2,4-dihydroxyphenyl)acetamide”, for which the outcome with HepG2 [2] was Active.
